Results published in ChEMBL document CHEMBL1124366, “Synthesis and biological properties of N63-carboxamides of teicoplanin antibiotics. Structure-activity relationships” (J Med Chem, 1989).
≈ marks a conversion by molar mass, not a printed value.

Assays:
Format in all cases: functional
Streptococcus pyogenes [1] = assay: In vivo effective dose given perorally to mice infected with Streptococcus pyogenes C 203; conditions: po
Summary of the method: (§1)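 Mice (five per treatment group, five groups) infected intraperitoneally with about 10⁵ cells of Strep. pyogenes C 203, about 100× the LD50. ED50 (mg/kg) was calculated from the percentage of mice surviving at each dose on day 7.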

Streptococcus pyogenes [2] = assay: Subcutaneously administration into mice infected with Streptococcus pyogenes C 203; conditions: sc; summary of the method: as §1
[3] = tested on: Staphylococcus epidermidis; assay: In vitro minimum inhibitory concentration against Staphylococcus epidermis ATCC 12228
[4] = tested on: Staphylococcus haemolyticus; assay: In vitro minimum inhibitory concentration against Staphylococcus hemolyticus 602 cell line; conditions: strain 602
Staphylococcus aureus = assay: In vitro minimum inhibitory concentration against Staphylococcus aureus Tour
Streptococcus pneumoniae = assay: In vitro minimum inhibitory concentration against Streptococcus pneumoniae UC41
Streptococcus pyogenes [5] = assay: In vitro minimum inhibitory concentration against Streptococcus pyogenes C 203
Enterococcus faecalis = assay: In vitro minimum inhibitory concentration against Streptococcus faecalis ATCC 7080

| MIC [3] | MIC (Staphylococcus aureus) | MIC (Streptococcus pneumoniae) | MIC (Streptococcus pyogenes [5]) | MIC (Enterococcus faecalis) | Compound | ED50 (Streptococcus pyogenes [1]) | ED50 (Streptococcus pyogenes [2]) | MIC [4] |
| --- | --- | --- | --- | --- | --- | --- | --- | --- |
| 0.06 µg/mL (≈ 0.031 µM) | 0.12 µg/mL (≈ 0.062 µM) | 0.12 µg/mL (≈ 0.062 µM) | 0.03 µg/mL (≈ 0.0155 µM) | 0.12 µg/mL (≈ 0.062 µM) | CC(=O)N[C@@H]1[C@H](O[C@@H]2c3ccc(c(Cl)c3)Oc3cc4cc(c3O[C@@H]3O[C@@H](CO)[C@@H](O)[C@H](O)[C@@H]3NC(=O)CCCCCCC(C)C)Oc3ccc(cc3Cl)C[C@H]3NC(=O)[C@H](N)c5ccc(O)c(c5)Oc5cc(O)cc(c5)[C@H](NC3=O)C(=O)N[C@H]4C(=O)N[C@H]3C(=O)N[C@@H]2C(=O)N[C@H](C(=O)NCCCN)c2cc(O)cc(O[C@H]4O[C@H](CO)[C@@H](O)[C@@H](O)[C@@H]4O)c2-c2cc3ccc2O)O[C@@H](CO)[C@@H](O)[C@@H]1O | 89.6 mg/kg | 0.08 mg/kg | 0.12 µg/mL (≈ 0.062 µM) |
| 0.06 µg/mL (≈ 0.0308 µM) | 0.12 µg/mL (≈ 0.0615 µM) | 0.12 µg/mL (≈ 0.0615 µM) | 0.06 µg/mL (≈ 0.0308 µM) | 0.12 µg/mL (≈ 0.0615 µM) | CC(=O)N[C@@H]1[C@H](O[C@@H]2c3ccc(c(Cl)c3)Oc3cc4cc(c3O[C@@H]3O[C@@H](CO)[C@@H](O)[C@H](O)[C@@H]3NC(=O)CCCCCCC(C)C)Oc3ccc(cc3Cl)C[C@H]3NC(=O)[C@H](N)c5ccc(O)c(c5)Oc5cc(O)cc(c5)[C@H](NC3=O)C(=O)N[C@H]4C(=O)N[C@H]3C(=O)N[C@@H]2C(=O)N[C@H](C(=O)NCCCCN)c2cc(O)cc(O[C@H]4O[C@H](CO)[C@@H](O)[C@@H](O)[C@@H]4O)c2-c2cc3ccc2O)O[C@@H](CO)[C@@H](O)[C@@H]1O | 90 mg/kg | 0.07 mg/kg | 0.12 µg/mL (≈ 0.0615 µM) |
| 0.06 µg/mL (≈ 0.0308 µM) | 0.12 µg/mL (≈ 0.0615 µM) | 0.06 µg/mL (≈ 0.0308 µM) | 0.06 µg/mL (≈ 0.0308 µM) | 0.12 µg/mL (≈ 0.0615 µM) | CC(=O)N[C@@H]1[C@H](O[C@@H]2c3ccc(c(Cl)c3)Oc3cc4cc(c3O[C@@H]3O[C@@H](CO)[C@@H](O)[C@H](O)[C@@H]3NC(=O)CCCCCCC(C)C)Oc3ccc(cc3Cl)C[C@H]3NC(=O)[C@H](N)c5ccc(O)c(c5)Oc5cc(O)cc(c5)[C@H](NC3=O)C(=O)N[C@H]4C(=O)N[C@H]3C(=O)N[C@@H]2C(=O)N[C@H](C(=O)NCCN(C)C)c2cc(O)cc(O[C@H]4O[C@H](CO)[C@@H](O)[C@@H](O)[C@@H]4O)c2-c2cc3ccc2O)O[C@@H](CO)[C@@H](O)[C@@H]1O | 140 mg/kg | 0.09 mg/kg | 0.12 µg/mL (≈ 0.0615 µM) |
| 0.12 µg/mL (≈ 0.0609 µM) | 0.12 µg/mL (≈ 0.0609 µM) | 0.06 µg/mL (≈ 0.0305 µM) | 0.06 µg/mL (≈ 0.0305 µM) | 0.12 µg/mL (≈ 0.0609 µM) | CC(=O)N[C@@H]1[C@H](O[C@@H]2c3ccc(c(Cl)c3)Oc3cc4cc(c3O[C@@H]3O[C@@H](CO)[C@@H](O)[C@H](O)[C@@H]3NC(=O)CCCCCCC(C)C)Oc3ccc(cc3Cl)C[C@H]3NC(=O)[C@H](N)c5ccc(O)c(c5)Oc5cc(O)cc(c5)[C@H](NC3=O)C(=O)N[C@H]4C(=O)N[C@H]3C(=O)N[C@@H]2C(=O)N[C@H](C(=O)NCc2ccccn2)c2cc(O)cc(O[C@H]4O[C@H](CO)[C@@H](O)[C@@H](O)[C@@H]4O)c2-c2cc3ccc2O)O[C@@H](CO)[C@@H](O)[C@@H]1O | 139 mg/kg | 0.08 mg/kg | 8 µg/mL (≈ 4.06 µM) |

Second part, the molecule before the results:

| Compound | MIC [3] | MIC (Staphylococcus aureus) | MIC (Streptococcus pneumoniae) | MIC (Streptococcus pyogenes [5]) | MIC (Enterococcus faecalis) | ED50 (Streptococcus pyogenes [1]) | ED50 (Streptococcus pyogenes [2]) | MIC [4] |
| --- | --- | --- | --- | --- | --- | --- | --- | --- |
| CC(=O)N[C@@H]1[C@H](O[C@@H]2c3ccc(c(Cl)c3)Oc3cc4cc(c3O[C@@H]3O[C@@H](CO)[C@@H](O)[C@H](O)[C@@H]3NC(=O)CCCCCCC(C)C)Oc3ccc(cc3Cl)C[C@H]3NC(=O)[C@H](N)c5ccc(O)c(c5)Oc5cc(O)cc(c5)[C@H](NC3=O)C(=O)N[C@H]4C(=O)N[C@H]3C(=O)N[C@@H]2C(=O)N[C@H](C(=O)NCCCCCCCN(C)C)c2cc(O)cc(O[C@H]4O[C@H](CO)[C@@H](O)[C@@H](O)[C@@H]4O)c2-c2cc3ccc2O)O[C@@H](CO)[C@@H](O)[C@@H]1O | 0.12 µg/mL (≈ 0.0594 µM) | 0.12 µg/mL (≈ 0.0594 µM) | 0.12 µg/mL (≈ 0.0594 µM) | 0.06 µg/mL (≈ 0.0297 µM) | 0.12 µg/mL (≈ 0.0594 µM) | > 300 mg/kg | 0.18 mg/kg | 0.5 µg/mL (≈ 0.248 µM) |
| CC(=O)N[C@@H]1[C@H](O[C@@H]2c3ccc(c(Cl)c3)Oc3cc4cc(c3O[C@@H]3O[C@@H](CO)[C@@H](O)[C@H](O)[C@@H]3NC(=O)CCCCCCC(C)C)Oc3ccc(cc3Cl)C[C@H]3NC(=O)[C@H](N)c5ccc(O)c(c5)Oc5cc(O)cc(c5)[C@H](NC3=O)C(=O)N[C@H]4C(=O)N[C@H]3C(=O)N[C@@H]2C(=O)N[C@H](C(=O)NCCCN2CCOCC2)c2cc(O)cc(O[C@H]4O[C@H](CO)[C@@H](O)[C@@H](O)[C@@H]4O)c2-c2cc3ccc2O)O[C@@H](CO)[C@@H](O)[C@@H]1O | 0.12 µg/mL (≈ 0.0598 µM) | 0.12 µg/mL (≈ 0.0598 µM) | 0.06 µg/mL (≈ 0.0299 µM) | 0.06 µg/mL (≈ 0.0299 µM) | 0.12 µg/mL (≈ 0.0598 µM) | > 300 mg/kg | 0.18 mg/kg | 0.5 µg/mL (≈ 0.249 µM) |
| CNCCCN(C)C(=O)[C@H]1NC(=O)[C@H]2NC(=O)[C@H](NC(=O)[C@@H]3NC(=O)[C@H]4NC(=O)[C@@H](Cc5ccc(c(Cl)c5)Oc5cc3cc(c5O[C@@H]3O[C@@H](CO)[C@@H](O)[C@H](O)[C@@H]3NC(=O)CCCCCCC(C)C)Oc3ccc(cc3Cl)[C@H]2O[C@@H]2O[C@@H](CO)[C@@H](O)[C@H](O)[C@@H]2NC(C)=O)NC(=O)[C@H](N)c2ccc(O)c(c2)Oc2cc(O)cc4c2)c2ccc(O)c(c2)-c2c(O[C@H]3O[C@H](CO)[C@@H](O)[C@@H](O)[C@@H]3O)cc(O)cc21 | 0.06 µg/mL (≈ 0.0306 µM) | 0.12 µg/mL (≈ 0.0611 µM) | 0.12 µg/mL (≈ 0.0611 µM) | 0.06 µg/mL (≈ 0.0306 µM) | 0.12 µg/mL (≈ 0.0611 µM) | > 300 mg/kg | 0.13 mg/kg | 0.25 µg/mL (≈ 0.127 µM) |
| CCCCC/C=C/CCC(=O)N[C@@H]1[C@H](Oc2c3cc4cc2Oc2ccc(cc2Cl)[C@@H](O[C@@H]2O[C@@H](CO)[C@@H](O)[C@H](O)[C@@H]2NC(C)=O)[C@@H]2NC(=O)[C@H](NC(=O)[C@@H]4NC(=O)[C@H]4NC(=O)[C@@H](Cc5ccc(c(Cl)c5)O3)NC(=O)[C@H](N)c3ccc(O)c(c3)Oc3cc(O)cc4c3)c3ccc(O)c(c3)-c3c(O[C@H]4O[C@H](CO)[C@@H](O)[C@@H](O)[C@@H]4O)cc(O)cc3[C@@H](C(=O)NC3CCNCC3)NC2=O)O[C@@H](CO)[C@@H](O)[C@@H]1O | 0.12 µg/mL (≈ 0.0612 µM) | 0.12 µg/mL (≈ 0.0612 µM) | 0.06 µg/mL (≈ 0.0306 µM) | 0.06 µg/mL (≈ 0.0306 µM) | 0.12 µg/mL (≈ 0.0612 µM) | 89.6 mg/kg | 0.08 mg/kg | 1 µg/mL (≈ 0.51 µM) |
| CC(=O)N[C@@H]1[C@H](O[C@@H]2c3ccc(c(Cl)c3)Oc3cc4cc(c3O[C@@H]3O[C@@H](CO)[C@@H](O)[C@H](O)[C@@H]3NC(=O)CCCCCCC(C)C)Oc3ccc(cc3Cl)C[C@H]3NC(=O)[C@H](N)c5ccc(O)c(c5)Oc5cc(O)cc(c5)[C@H](NC3=O)C(=O)N[C@H]4C(=O)N[C@H]3C(=O)N[C@@H]2C(=O)N[C@H](C(=O)NCCCCN(C)C)c2cc(O)cc(O[C@H]4O[C@H](CO)[C@@H](O)[C@@H](O)[C@@H]4O)c2-c2cc3ccc2O)O[C@@H](CO)[C@@H](O)[C@@H]1O | 0.06 µg/mL (≈ 0.0303 µM) | 0.12 µg/mL (≈ 0.0607 µM) | 0.12 µg/mL (≈ 0.0607 µM) | 0.06 µg/mL (≈ 0.0303 µM) | 0.12 µg/mL (≈ 0.0607 µM) | 90 mg/kg | 0.1 mg/kg | 0.25 µg/mL (≈ 0.126 µM) |
